# Screening data deposited in PubChem BioAssay by several laboratories.
# Shown are actives, neighbours in structure and some others; about 3.2% of the full set was active somewhere.
# DAX1 inh-1: NR0B1 (DAX1) inhibition | inhibition, % at 6.75 µM | actives 0.99% (n = 340,000) | AID 504766 | P51843 | HEK293 Gal4-DAX1 luciferase reporter, luminescence;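 active = inhibition above the mean over all tested compounds plus 3 SD, cut at about 4.2% in these data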;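 note: 0% = DAX1-transfected cells with DMSO and 100% = empty-vector control cells with DMSO; inhibition shows as a rise in luminescence from relieved DAX1 repression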
# Target sequence (P51843 207-470 limits assumed): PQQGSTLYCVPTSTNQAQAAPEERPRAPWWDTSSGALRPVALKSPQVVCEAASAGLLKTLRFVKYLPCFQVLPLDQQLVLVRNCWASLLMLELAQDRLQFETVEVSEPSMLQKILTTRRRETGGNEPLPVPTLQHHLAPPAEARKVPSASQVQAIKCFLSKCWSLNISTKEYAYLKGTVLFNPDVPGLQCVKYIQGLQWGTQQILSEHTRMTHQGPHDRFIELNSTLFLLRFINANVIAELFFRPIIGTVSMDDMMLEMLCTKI
# NR2E3 ag-1: agonists of human nuclear receptor NR2E3; GST-NR2E3/biotin-RetCOR TR-FRET, 1536-well; actives 0.12% (n = 320,000); AID 2300; inhibition of corepressor binding, % at 4.78 µM;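 active = percent inhibition above the cutoff of mean plus 3 SD of all tested compounds, set per screening campaign, cut at about 20% in these data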;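 note: 0% = DMSO wells and 100% = biotin wells as full block of FRET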
#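 System: GST-NR2E3 and biotin-RetCOR proteins; probe or stimulus: 7 nM biotin-RetCOR; doses: compound at 4.8 µM, single dose; schedule: Compound–protein incubation for 5 h at 4 °C; detection: time-resolved FRET; read-out: percent inhibition; controls: biotin wells as high control, 0.6% DMSO wells as low control; format: 1536-well plates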
# SMARCA2 activ: increases SMARCA2 function in MMTV reporter cells; MG213 cells, MMTV-luciferase reporter, dexamethasone, overnight; activation, % at 9.1 µM; actives 1% (n = 370,000); AID 652017; in the data active = activation above about 7.8%;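 note: 0% = vehicle wells and 100% = reference activator wells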
# NR2E3 ag-2: agonists of human NR2E3 nuclear receptor. inhibition of corepressor binding, % at 3.98 µM. actives 0.35% (n = 360,000). CHO-S Gal4-NCOR/VP16-NR2E3 two-hybrid, luciferase. Q9Y5X4;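 active = inhibition above the mean of all tested compounds plus 3 SD, cut at about 70% in these data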;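 note: 0% = DMSO with NR2E3 transfected cells and 100% = cells lacking NR2E3 construct; higher means lower luciferase signal from less NR2E3 corepressor binding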
# JMJD2C inh: human JMJD2C demethylase inhibition; Q9H3R0; GST-JMJD2C(1-420) H3K9me3 demethylation, DELFIA europium; inhibition, % at 2.35 µM; actives 0.069% (n = 330,000); AID 2099;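 active = more than half of a compound's replicate wells show inhibition beyond 50%, single wells judged on their own value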;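 note: signal counts dimethyl H3K9 product captured on neutravidin plate; 0% = median of DMSO wells and 100% = 0.3 times that DMSO median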
# Target sequence (Q9H3R0 1-420 limits assumed): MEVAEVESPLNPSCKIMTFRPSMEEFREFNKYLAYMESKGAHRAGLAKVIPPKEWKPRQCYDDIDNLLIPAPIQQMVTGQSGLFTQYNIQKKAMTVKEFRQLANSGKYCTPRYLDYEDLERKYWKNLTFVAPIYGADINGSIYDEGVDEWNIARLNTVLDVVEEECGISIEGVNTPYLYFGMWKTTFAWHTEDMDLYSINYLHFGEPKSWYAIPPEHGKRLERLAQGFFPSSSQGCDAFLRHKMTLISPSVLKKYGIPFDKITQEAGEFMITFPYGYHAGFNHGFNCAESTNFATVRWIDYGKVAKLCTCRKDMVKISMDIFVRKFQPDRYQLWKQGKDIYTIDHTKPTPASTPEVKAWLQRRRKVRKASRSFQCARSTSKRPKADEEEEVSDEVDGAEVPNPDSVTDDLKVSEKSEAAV
# DAX1 inh-2: blocks DAX1 repression of SF-1 activated StAR promoter; HEK293T StAR-luciferase reporter, SF-1/DAX-1 repression relief; inhibition, % at 6.8 µM; actives 1.1% (n = 370,000); AID 652010;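 active = inhibition above the mean over all tested compounds plus 3 SD, cut at about 3.6% in these data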;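 note: 0% = DAX-1 cells with DMSO and 100% = cells lacking DAX-1 with DMSO; higher inhibition means more luminescence from relief of DAX-1 repression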
# NR2E3 ag conf: NR2E3 agonism confirmed in two-hybrid assay | shares compounds with NR2E3 ag-2 | inhibition, % at 3.98 µM | actives 51% (n = 2,300) | CHO-S mammalian two-hybrid NR2E3-NCOR, luciferase luminescence | AID 624378;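 active = average inhibition above a cutoff equal to the mean inhibition of all tested compounds plus one SD, cut at about 70% in these data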;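 note: 0% = DMSO in NR2E3 cells and 100% = DMSO in cells lacking NR2E3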
# VP16 counter: reduces GAL4-VP16 reporter signal in NR2E3 counterscreen; shares compounds with NR2E3 ag-2; CHO-S GAL4-VP16 luciferase reporter, luminescence; inhibition, % at 3.98 µM; actives 29% (n = 2,300); AID 624379;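 active = mean inhibition above a cutoff equal to the average over all tested compounds plus one standard deviation, cut at about 70% in these data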;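 note: luciferase from a UAS reporter driven by GAL4-VP16 transactivation; 0% = DMSO with VP16-transfected cells and 100% = DMSO with cells lacking VP16; higher means less reporter light so more repression of VP16 activity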
# Active calls of the source: *; nt = no result shown.
SMILES,DAX1 inh-1,NR2E3 ag-1,SMARCA2 activ,NR2E3 ag-2,JMJD2C inh,DAX1 inh-2,NR2E3 ag conf,VP16 counter
CC(Oc1ccc(Br)cc1)C(=O)Nc1nc(-c2ccccn2)cs1 (stereo not given),-1,-3,4,76*,-6,-3,19,13
O=C(Nc1ccccc1C(=O)Nc1nnc(C(F)(F)F)s1)c1ccccc1,0,2,-4,72*,8,0,99*,94*
CC(=O)/C(=N/Nc1cccc(Cl)c1)N1CCOCC1,-1,6,-2,64,6,0,7,-18
COc1ccc(-c2cc(C(=O)O)c3ccccc3n2)c(OC)c1,-1,2,0,-15,0,1,nt,nt
C/C(=N\NC(=O)c1ccc(Cl)cc1)c1cccnc1,2,1,-2,-34,-1,0,nt,nt
O=C(CSc1nnc(-c2cnccn2)n1-c1ccccc1)c1ccc(F)cc1,nt,nt,2,nt,nt,-1,nt,nt
CCN(CC)c1ccc(C(=C2C=CC(=[N+](CC)CC)C=C2)c2ccc(N(CC)CC)cc2)cc1,-3,nt,-9,101*,nt,-7,99*,92*
CC(C)(C)C1CCC(=NNc2nc3ccccc3[nH]2)CC1 (stereo not given),0,5,0,-56,5,0,nt,nt
Cc1ccc(NC(=O)C2CCN(S(=O)(=O)c3ccc4c(c3)NC(=O)C(C)S4)CC2)cc1C (stereo not given),0,0,-3,74*,20,-5,93*,73*
C=CCn1c(SCC(=O)Nc2sccc2C(N)=O)nc2ccc(Cl)cc2c1=O,-3,-1,-3,69,1,-3,35,50
COC(=O)c1cc(NC(=O)/C=C/c2ccc3c(c2)OCO3)cc(C(=O)OC)c1,0,-1,-1,19,2,-1,nt,nt
CC(C)c1ccc(CC(=O)N2CCC2(C)C(=O)Nc2cccc(C#N)c2)cc1 (stereo not given),nt,nt,-5,52,nt,-1,17,30
OC[C@@H]1CN(Cc2ccc(-c3ccccc3)cc2)C[C@H](n2cnc3c(Nc4ccccc4)ncnc32)O1,nt,nt,-7,50,nt,-4,76*,51
COC(=O)c1ccc(Cn2ccc3ccc(-c4ccc5ccn(C(=O)c6ccc(C)cc6)c5c4)cc32)cc1,nt,nt,-2,nt,nt,0,nt,nt
CC(=O)Nc1ccc(S(=O)(=O)NCCSCc2c(Cl)cccc2Cl)cc1,-1,1,-4,62,-1,-1,71*,58
O=C(N[C@H](C(=O)N1CCC[C@H]1C(=O)NCc1ccccc1)c1ccccc1)c1ccccc1,nt,nt,-1,nt,nt,-1,nt,nt
Cn1nnnc1Sc1ncnc2scc(-c3ccc(Br)cc3)c12,-4,nt,-5,49,nt,-2,-25,-22
Cn1c(/C=N/NC(=O)c2ccccc2)nc2ccccc21,0,-1,-1,-25,-6,0,nt,nt
CN(Cc1ccc(OC(F)F)cc1)C(=O)c1cccc(S(=O)(=O)N2CCN(c3ccccc3)CC2)c1,-3,nt,-5,83*,nt,-7,85*,67
COC(=O)[C@]12C[C@H](CC(=O)NCc3cccc(C(F)(F)F)c3)C(=O)N(Cc3ccco3)C1=C[C@H](C(C)C)O[C@@H]2C1CC1,nt,nt,-3,nt,nt,0,nt,nt
CCOC(=O)N1N=C(c2ccccc2)CC1(O)C(C)(F)F (stereo not given),0,2,0,-15,-6,0,nt,nt
COC(=O)C1CN(Cc2cn(Cc3ccc(Cl)cc3)nn2)CCS(=O)(=O)N1Cc1ccc(Cl)cc1 (stereo not given),nt,nt,-6,nt,nt,-2,nt,nt
Cc1ccc(S(=O)(=O)N2CCC(=O)N(CCOCc3ccc(C(F)(F)F)cc3)CC2)cc1,-4,2,-3,81*,-1,-2,88*,71*
COC(=O)[C@]12C[C@H](CC(=O)N3CCCCC3)C(=O)N(Cc3ccc(Cl)cc3Cl)C1=C[C@H](C(C)(C)C)O[C@@H]2C,nt,nt,-2,nt,nt,-1,nt,nt
CCc1ccc(NC(=S)N(CCCN2CCOCC2)Cc2ccco2)cc1,1,-2,-1,66,2,0,-7,-11
SMILES,DAX1 inh-1,NR2E3 ag-1,SMARCA2 activ,NR2E3 ag-2,JMJD2C inh,DAX1 inh-2,NR2E3 ag conf,VP16 counter
Cc1ccc([C@H]2C(C(=O)O)=CC[C@@H](c3ccc(Cl)c(Cl)c3)N2S(=O)(=O)c2ccc(C)cc2)cc1,-1,nt,-2,67,nt,-1,37,27
Oc1[nH]c2ccccc2c1/C=N/c1nccs1,2,-4,4,-47,-5,1,nt,nt
Cc1ccc(C2=NS(=O)(=O)N(C)C(C(=O)Nc3ccc4c(c3)OCO4)=C2)cc1,2,4,-1,49,0,-1,33,42
O=C(CNC(=O)c1ccccc1)NCCCSc1ccccc1,2,nt,-2,-15,nt,-1,nt,nt
C=CCSc1nsc(NC(=O)Nc2ccc(F)cc2)n1,-4,4,-8,93*,-5,-2,100*,88*
CCc1cccc(NS(=O)(=O)c2ccc3c(c2)NC(=O)C(C)S3)c1 (stereo not given),-1,2,-4,48,-10,-1,66,57
COc1ccc(-c2cc3c(=O)n(CC(=O)NCCCN4CCN(Cc5ccccc5)CC4)ncn3n2)cc1,-2,3,-1,48,-6,-3,5,-20
CCN(Cc1ccccc1)C(=O)CCCN1C(=O)COc2ccc(C)cc21,nt,nt,-1,nt,nt,-2,nt,nt
CCOC(=O)Cc1c(C)nc2c(-c3cccc(Br)c3)c[nH]n2c1=O,0,-2,-2,64,6,-1,47,38
CCN(CC)c1ccc(S(=O)(=O)Nc2cc(Cl)ccc2Cl)cc1NC(=S)NC(=O)C1CCCC1,-1,3,-3,55,16,0,9,-6
c1ccc2nc3c(nc2c1)CCCC3,0,-3,2,-4,-2,0,nt,nt
COc1ccc(C(=O)CSc2nnc(-c3ccc(C(C)(C)C)cc3)n2C)cc1,nt,nt,-6,nt,nt,0,nt,nt
CCc1ccc(N2CC34C=CC(O3)C(C(=O)OC(C)C)C4C2=O)cc1 (stereo not given),1,5,-1,-13,4,0,nt,nt
Cc1ccc(F)c(Cn2cnc3c(cnn3C(C)(C)C)c2=O)c1Cl,-2,-1,0,22,2,-1,nt,nt
CCCCCCCCC[n+]1cccc2c3ccccc3ccc21,-5,4,nt,82*,4,nt,99*,74*
CCCCCCCCCCCCN1[C@@H](CC(=O)O)c2cc(C(F)(F)F)ccc2S1(=O)=O,0,-3,1,53,-60,0,98*,30
Cc1cc(C)c(S(=O)(=O)NCc2ccncc2)c(C)c1,-4,-5,-5,69,-3,-3,88*,77*
O=C(c1ccc(-c2ccccc2Cl)o1)N1CCCC(C(F)(F)F)C1 (stereo not given),1,0,5,-85,-33,3,nt,nt
COc1ccc(/C=C2\CCCc3c2nc2ccccc2c3C(=O)O)cc1OC,nt,0,nt,nt,4,nt,nt,nt
O=C(CN1CCN(Cc2ccccc2)CC1)N/N=C\c1c2ccccc2cc2ccccc12,nt,nt,-1,nt,nt,-2,nt,nt
C/C(=N\NC(=S)NC1CCCCC1)c1ccccc1,0,-2,3,55,0,0,27,-43
